Screens deposited in PubChem by Johns Hopkins Ion Channel Center.
TRPC4 act: TRPC4 (mouse) channel activation | HEK293 TRPC4beta/mu-opioid, Fluo4 calcium fluorescence; active compounds read high | B-score at 10 µM | hit rate 0.49% among 310,000 | AID 2237;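 active means B-score above 5 SD of library B-scores, and initial fluorescence ratio not above library mean plus 5 SD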;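 further: positive B-score marks a calcium rise read as TRPC4 activation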
Target sequence (Q9QUQ5 whole entry, looked up): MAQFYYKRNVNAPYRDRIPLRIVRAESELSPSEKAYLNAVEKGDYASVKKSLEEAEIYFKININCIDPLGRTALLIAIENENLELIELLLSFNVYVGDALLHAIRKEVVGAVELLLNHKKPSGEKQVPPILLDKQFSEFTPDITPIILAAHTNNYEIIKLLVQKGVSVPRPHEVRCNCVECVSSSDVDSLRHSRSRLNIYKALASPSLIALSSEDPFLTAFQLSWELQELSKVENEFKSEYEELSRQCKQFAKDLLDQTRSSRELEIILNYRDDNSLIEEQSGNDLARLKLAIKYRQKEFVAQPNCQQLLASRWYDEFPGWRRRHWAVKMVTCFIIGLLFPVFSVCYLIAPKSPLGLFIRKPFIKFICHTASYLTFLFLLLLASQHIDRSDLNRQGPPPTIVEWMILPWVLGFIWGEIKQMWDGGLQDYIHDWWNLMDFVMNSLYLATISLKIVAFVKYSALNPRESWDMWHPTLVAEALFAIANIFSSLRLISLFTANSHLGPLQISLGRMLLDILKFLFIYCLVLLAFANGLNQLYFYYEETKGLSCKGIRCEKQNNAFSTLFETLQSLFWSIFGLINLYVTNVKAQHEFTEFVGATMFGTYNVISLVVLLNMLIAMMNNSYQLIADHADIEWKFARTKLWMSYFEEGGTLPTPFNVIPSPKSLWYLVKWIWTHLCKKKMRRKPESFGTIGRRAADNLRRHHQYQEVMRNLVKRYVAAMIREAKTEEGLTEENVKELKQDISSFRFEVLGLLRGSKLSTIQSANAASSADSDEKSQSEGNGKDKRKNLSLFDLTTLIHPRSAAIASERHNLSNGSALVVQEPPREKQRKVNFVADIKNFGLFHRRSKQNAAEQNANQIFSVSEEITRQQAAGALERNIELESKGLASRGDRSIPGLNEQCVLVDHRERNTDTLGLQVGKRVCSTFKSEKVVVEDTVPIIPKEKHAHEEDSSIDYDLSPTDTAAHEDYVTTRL
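Material: HEK293 stable line with TRPC4beta plus mu-opioid receptor; technique: Fluo4 calcium-sensitive dye fluorescence, kinetic, 1 Hz baseline; timing: Fluo4 dye loading 45 min at room temperature, 110 s recording; controls: assay buffer as low control, maximal DAMGO as high control; read-out: integrated baseline-normalised fluorescence ratio, converted to per-well B score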
TRPC4 inh: blocks the mouse TRPC4 cation channel | Q9QUQ5 | HEK293 TRPC4beta/mu-opioid, DAMGO-evoked Fluo4 calcium flux; active compounds read low | B-score at 10 µM | hit rate 0.39% among 300,000;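 active means B-score over 3 SD under the library average, no early fluorescence shift, positive overall ratio signal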
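Assay system: Stable TRPC4beta/mu-opioid receptor HEK293 cells | Reagent: DAMGO in two steps, submaximal then maximal | Compound dosing: Single concentration per test compound | Signal: Fluo4 Ca2+ flux fluorescence | Evaluation: Per-well B score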
TRPC6 activator: activates the mouse TRPC6 cation channel; Q61143; HEK293-TRPC6 membrane potential dye fluorescence; active compounds read high; B-score at 10 µM; hit rate 0.13% among 310,000;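 active means B-score of the integrated fluorescence ratio above library mean plus 3 SD, and starting fluorescence ratio within library mean plus 5 SD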;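 further: higher score means more depolarization so channel activation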
TRPC4 potent: TRPC4 (mouse) allosteric potentiation. Q9QUQ5. HEK293 TRPC4beta/mu-opioid, DAMGO EC20, Fluo-4 Ca2+ flux; active compounds read high. B-score at 10 µM. hit rate 0.42% among 310,000. AID 2227;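 active means B-score of calcium response area above 5 SD of library B-scores, with initial fluorescence ratio within 5 SD of library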
TRPC6 inh: mouse TRPC6 channel inhibition. Q61143. HEK293-TRPC6, membrane potential dye, ACh-evoked depolarization; active compounds read low. B-score at 10 µM. hit rate 1.1% among 310,000. AID 2553;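 active means B-score under library mean minus 3 SD, initial fluorescence not abnormally high, positive integrated signal ratio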;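 further: B-score derived from integrated fluorescence ratio over the kinetic read; more negative B-score means stronger inhibition of depolarization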
TRPC4 sel inh 2: second check of whether TRPC6 inhibitors also affect mouse TRPC4 | inhibition, % at 10 µM | hit rate 42% among 920 | HEK293 TRPC4/MOR, membrane potential dye fluorescence; channel activated by saturating DAMGO dose | shares compounds with TRPC6 inh;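 active means compounds whose fluorescence signal differed from control wells by over 3 SD, either direction, in both duplicate plates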
TRPC4 spec: tests whether TRPC6 inhibitors also affect mouse TRPC4; activity change, negative = inhibition, % at 10 µM; AID 2777; HEK293 TRPC4/mu-opioid, membrane potential fluorescence; shares compounds with TRPC6 inh; hit rate 61% among 920;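 active means rise or fall in signal beyond 3 SD of buffer-only wells in both replicate plates, either sign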;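 further: integrated kinetic ratio of fluorescence range over baseline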
HEK293 MPD ctr 2-1: second counter-screen for TRPC6 inhibitors: parental HEK293 cells; shares compounds with TRPC6 inh; parental HEK293 membrane potential dye fluorescence; maximal acetylcholine challenge after compound addition; signal change vs control, % at 10 µM; hit rate 31% among 920;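 active means membrane potential signal moving either way by over 3 SD of the maximum-effect control, in both duplicate plates, meaning non-specific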
HEK293 MPD ctr-1: checks TRPC6 inhibitor effects in parental HEK293 cells | shares compounds with TRPC6 inh | parental HEK293 membrane potential dye fluorescence | membrane potential signal change, % at 10 µM | hit rate 60% among 920;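 active means membrane potential signal shifting up or down by more than 3 SD of buffer-only wells, on both duplicate plates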
HEK293 MPD ctr-2: parental HEK293 nonspecific activity of TRPC6 modulators; shares compounds with TRPC6 inh; membrane potential dye fluorescence; membrane potential signal change, % at 10 µM; hit rate 51% among 2,400; AID 488924;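 active means membrane potential signal moves up or down beyond 5 SD from buffer-only wells, on both duplicate plates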
HEK293 MPD ctr 2-2: second check of TRPC6 modulator effects in parental HEK293 cells | shares compounds with TRPC6 inh | membrane potential dye fluorescence; after compound, maximal acetylcholine stimulation | inhibition, % at 10 µM | hit rate 14% among 2,400;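 active means membrane potential signal drops by more than 5 SD from the mean control signal, in both duplicate plates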
TRPC4 ctr mod: selectivity of TRPC6 modulators against mouse TRPC4 | HEK293 TRPC4/mu-opioid, membrane potential fluorescence | hit rate 69% among 2,400 | percent change from control (negative = decrease, positive = increase), % at 10 µM | shares compounds with TRPC6 inh | AID 488927;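 active means membrane potential signal moved up or down beyond 5 SD of buffer control wells, in both duplicate plates, actives on both sides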
TRPC4 ctr inh 2: mouse TRPC4 off-target activity of TRPC6 modulators, second screen | shares compounds with TRPC6 inh | inhibition, % at 10 µM | hit rate 55% among 2,400 | HEK293 TRPC4/mu-opioid, membrane potential dye fluorescence; stimulated with maximal-effect DAMGO | AID 488928;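 active means drop in membrane potential signal beyond 5 SD of the control wells in both duplicate plates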;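 further: TRPC4 counter screen for TRPC6 hits run under conditions tuned for TRPC6 not TRPC4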
TRPC6 inh conf: mouse TRPC6 inhibitor confirmation | shares compounds with TRPC6 inh | HEK293-TRPC6, membrane potential dye, ACh-evoked depolarization | inhibition, % at 10 µM | hit rate 43% among 3,300 | AID 488960;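 active means fluorescence ratio falls more than 5 SD below the full-stimulation control mean, in both duplicate runs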;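 further: integrated fluorescence ratio of peak minus minimum over baseline after agonist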
TRPC6 act conf: mouse TRPC6 activator confirmation. hit rate 11% among 2,800. AID 488961. shares compounds with TRPC6 inh. HEK293-TRPC6 membrane potential dye fluorescence, FDSS. activation, % at 10 µM;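 active means ratio signal rise beyond 5 SD above unstimulated control wells' mean, seen in both duplicate runs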
Numbers stand for hits; n = inactive; x = no result given. Only some compounds are listed: those with a hit (about 2.3% of all), similar ones and a draw of the others.

SMILES	TRPC4 act	TRPC4 inh	TRPC6 activator	TRPC4 potent	TRPC6 inh	HEK293 MPD ctr-2	HEK293 MPD ctr 2-2	TRPC4 ctr mod	TRPC4 ctr inh 2	TRPC6 inh conf	TRPC6 act conf	others
Cc1cc(C)c2c(CC(=O)NC(C)C)coc2c1	n	n	n	n	n	x	x	x	x	x	x
CN(C)CCCn1c(NC(=O)C2CCCCC2)nc2ccccc21	n	n	n	n	n	x	x	x	x	x	x
Cc1nc(C)c(CCNC(=O)c2ccccc2)s1	n	n	n	n	-6	n	n	n	n	n	n
COC(=O)c1ccc(N2CCc3ccccc32)c([N+](=O)[O-])c1	n	n	n	n	-5.3	n	n	-16%	40%	n	n
CC1CCN(S(=O)(=O)c2ccc3c(ccn3CCC(=O)N3CCCCC3)c2)CC1	n	n	n	n	-6.2	n	n	9.5%	n	78%	x
CCCn1ncc(CN2CCC(CO)(CC3CCCCO3)CC2)c1C (stereo unspecified)	n	n	n	n	n	x	x	x	x	x	x
O=C(Nc1cccc(CNCCc2c[nH]c3ccccc23)c1)c1ccccc1Cl	n	n	n	n	-6.5	n	n	-15%	80%	55%	n
CCN(C(=O)c1ccc2c(=O)n3c(nc2c1)CCCCC3)c1ccccc1C	n	n	n	n	n	x	x	x	x	x	x
CN(C)C(CNC(=O)c1cccc(NS(=O)(=O)c2ccc(Br)cc2)c1)c1ccco1 (stereo unspecified)	n	n	n	n	-5.72	n	n	9.5%	n	n	n
Cc1ccn2c(NC3CCCCC3)c(C)nc2c1	n	n	n	n	n	x	x	x	x	x	x
Cc1csc(CNC(=O)c2ccc(OC3CCN(CCc4ccccc4)CC3)cc2)n1	n	n	n	n	n	x	x	x	x	x	x
Cc1ccc(CN2CCSc3ccc(C(=O)NCCCN4CCOCC4)cc32)cc1	n	n	n	n	n	x	x	x	x	x	x
Nc1nc(N2CCCCC2)nc(N2CCCCC2)n1	n	n	n	n	n	x	x	x	x	x	x
CCN(CC)CCSc1nnc(Nc2ccccc2)n1-c1ccccc1	n	n	n	n	-7.76	x	x	x	x	n	n	TRPC4 sel inh 2=n;TRPC4 spec=2.4%;HEK293 MPD ctr 2-1=n;HEK293 MPD ctr-1=3.4%
COc1ccc2c(c1OC)C(=O)N(c1ccc(OCc3ccccc3)cc1)C2=O	n	n	n	n	n	x	x	x	x	x	x
CCOC(=O)c1c(N)n(C2CC(C)(C)NC(C)(C)C2)c2nc3ccccc3nc12	n	n	n	n	-5.44	-294.5%	n	-55.0%	43.0%	n	n
CCOC(=O)c1sc(=S)n(-c2ccc(OC)cc2)c1C	n	n	n	n	-6.3	n	n	10%	n	52%	x
CC1CCN(C(=O)c2cccc(S(=O)(=O)N3CCCCC3)c2)CC1	n	n	13	n	-8.3	108%	n	20%	n	73%	106%
CN=c1sc(C(=O)Nc2cccc(Cl)c2)cc(=O)n1C	n	n	n	n	n	x	x	x	x	x	x
Cc1ccccc1N(C(=O)c1snc(C(N)=O)c1N)C(C(=O)NCC1CCCO1)c1ccc(N(C)C)cc1 (stereo unspecified)	n	n	n	n	n	x	x	x	x	x	x
COC(c1ccccc1)c1nnc(CCC(=O)N(C)Cc2cccc(-n3cccn3)c2)o1 (stereo unspecified)	n	n	15.6	n	n	n	n	8.5%	n	n	n
CN(C)CCN(C(=O)c1ccc2c(c1)OCCO2)c1nc2cc3c(cc2s1)OCO3	n	n	n	n	-6.37	-82.0%	99.5%	-24.5%	92.0%	87.5%	n
COc1cc(OC)c2c(C)cc(=O)oc2c1C(CCN1CCOCC1)c1ccc(N(C)C)cc1 (stereo unspecified)	n	n	n	n	-5.3	-141.0%	n	-28.5%	52.0%	42.0%	n
CSc1ccccc1OCc1cc(C(=O)NCCCc2ccccc2)no1	n	n	n	n	n	x	x	x	x	x	x
Cc1cnc(Sc2ncccc2[N+](=O)[O-])nc1	n	n	n	n	n	x	x	x	x	x	x
SMILES	TRPC4 act	TRPC4 inh	TRPC6 activator	TRPC4 potent	TRPC6 inh	HEK293 MPD ctr-2	HEK293 MPD ctr 2-2	TRPC4 ctr mod	TRPC4 ctr inh 2	TRPC6 inh conf	TRPC6 act conf	others
Cc1c(C(O)CN2CCN(Cc3ccc4c(c3)OCO4)CC2)c2ccccc2n1C (stereo unspecified)	n	n	n	n	-5.12	n	n	11.0%	88.5%	55.0%	n
CCN(CC)C1CCN(C(=O)CCc2nnc(CCCCc3ccccc3)o2)C1 (stereo unspecified)	n	n	n	n	-5.2	n	n	n	n	n	n
O=C(N/N=C/c1cc(Br)cc(Br)c1O)c1cccc(S(=O)(=O)N2CCOCC2)c1	n	n	n	n	-5.72	n	n	25.5%	n	n	n
CCC1=[N+](C)c2cccc3cccc(c23)N1C	n	n	n	n	-6	-344%	n	-52%	47%	42%	n
COc1ccc(-c2csc(NC(=S)NC(=O)c3ccc4ccccc4c3)n2)cc1OC	n	n	n	n	n	x	x	x	x	x	x
N/C(CS(=O)(=O)c1ccccn1)=N\OC(=O)c1ccccc1Cl	n	n	n	n	n	x	x	x	x	x	x
CN1CCN(NC(=O)CN2C(=O)/C(=C/c3ccccc3Cl)SC2=S)CC1	n	n	n	n	-8.32	x	x	x	x	61.2%	n	TRPC4 sel inh 2=63.5%;TRPC4 spec=n;HEK293 MPD ctr 2-1=n;HEK293 MPD ctr-1=-130.5%
COc1nc(N(c2ccccc2)c2ccccc2)nc(-n2ccnc2)n1	n	n	11.5	n	n	372.5%	59.0%	64.0%	n	n	132.5%
c1ccc2c(c1)nc(N1CCCCCC1)c1ccccc12	n	n	n	n	n	x	x	x	x	x	x
Nc1ccc(N(CCO)CCO)cc1	n	n	n	n	n	x	x	x	x	x	x
CCOC(=O)c1ccc(NC(=S)NCc2ccc(S(N)(=O)=O)cc2)cc1	n	n	n	n	-5.3	n	n	n	n	48%	x
